Results from ChEMBL document CHEMBL3244406, “11,12-Secoprostaglandins. 5. 8-Acetyl- or 8-(1-hydroxyethyl)-12-hydroxy-13-aryloxytridecanoic acids and sulfonamide isosteres as inhibitors of platelet aggregation” (1978).
Active and inactive are the calls of the source. The rule behind the calls is not given here.

How the values were obtained:
Platelet [1] = experiment: Inhibition of bovine collagen-induced platelet aggregation isolated from po treated Hartley guinea pig after 1 hr treatment; assay type: functional; details: Cavia porcellus
Summary of the method: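 Male Hartley guinea pigs (0.6-1.1 kg) dosed orally, suspended in 5 ml/kg EtOH-H2O Emulphor, three animals at each of three doses plus vehicle controls. Cardiac-puncture blood taken 1 h later, pooled per group, PRP spun at 200g for 10 min, platelets matched with PPP.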

[2] = (§1) Induction of prostaglandin-like activity in CD-1 mouse ovary assessed as fold increase in [14C]-cAMP formation using ATP-[14C] substrate at 100 ug/ml after 30 mins incubation by PG assay; assay type: functional, Female gonad
Mus musculus [3] = species: Mus musculus; experiment: (§2) Induction of prostaglandin-like activity in CD-1 mouse ovary assessed as fold increase in [14C]-cAMP formation using ATP-[14C] substrate at 25 ug/ml after 30 mins incubation by PG assay; assay type: functional; details: Female gonad
[4] = as §2; assay type: functional, Female gonad
[5] = (§3) Induction of prostaglandin-like activity in CD-1 mouse ovary assessed as fold increase in [14C]-cAMP formation using ATP-[14C] substrate at 10 ug/ml after 30 mins incubation by PG assay; assay type: functional, Female gonad
Platelet [6] = experiment: Inhibition of bovine collagen-induced platelet aggregation isolated from ip treated Hartley guinea pig after 1 hr treatment; assay type: functional; details: Cavia porcellus
Mus musculus [7] = species: Mus musculus; experiment: as §3; assay type: functional; details: Female gonad
Mus musculus [8] = species: Mus musculus; experiment: as §1; assay type: functional; details: Female gonad

| SMILES | ED50 (Platelet [1]) [mg/kg] | fold change (FC) [2] | Activity (Mus musculus [3]) | fold change (FC) [4] | fold change (FC) [5] | ED50 (Platelet [6]) [mg/kg] | Activity (Mus musculus [7]) | Activity (Mus musculus [8]) |
| --- | --- | --- | --- | --- | --- | --- | --- | --- |
| CC(O)C(CCCCCCC(=O)O)CCCC(O)COc1cccc(Cl)c1 (configuration not stated) | 7.5 | 2 | inactive |  |  |  |  |  |
| CC(=O)C(CCCCCCC(=O)O)CCCC(O)COc1ccc(F)cc1 (configuration not stated) | 0.5 | 4 | inactive |  |  |  |  |  |
| Cc1ccc(OCC(O)CCCN(CCCCCCC(=O)O)S(C)(=O)=O)cc1 (configuration not stated) | 5 | 16 |  | 11 | 4 |  |  |  |
| CC(O)C(C/C=C\CCCC(=O)O)CCCC(O)COc1ccc(F)cc1 (configuration not stated) | 0.12 | 3 | inactive |  |  |  |  |  |
| CC(=O)Oc1ccccc1C(=O)O [ASPIRIN] | 4.5 |  |  |  |  |  |  |  |
| CS(=O)(=O)N(CCCCCCC(=O)O)CCCC(O)COc1ccccc1 (configuration not stated) | 1 | 3 | inactive |  |  |  |  |  |
| CS(=O)(=O)N(CCCCCCC(=O)O)CCCC(O)COc1cccc(F)c1 (configuration not stated) | 1 | 4 |  | 2 |  |  |  |  |
| CS(=O)(=O)N(C/C=C\CCCC(=O)O)C/C=C/C(O)COc1ccc(F)cc1 (configuration not stated) | 0.01 | 11 |  | 4 | 2 |  |  |  |
| CCCCC[C@H](O)/C=C/[C@H]1[C@H](O)CC(=O)[C@@H]1CCCCCCC(=O)O [ALPROSTADIL] |  |  |  |  | 60 | 0.02 |  |  |
| CS(=O)(=O)N(CCCCCCC(=O)O)CCCC(O)CSc1ccc(F)cc1 (configuration not stated) | 6 | 18 |  | 14 | 6 |  |  |  |
| CS(=O)(=O)N(CCCCCCC(=O)O)CCCC(O)COc1ccc(F)cc1 (configuration not stated) | 0.04 | 11 |  | 7 | 2 |  |  |  |
| COc1ccc(OCC(O)CCCN(CCCCCCC(=O)O)S(C)(=O)=O)cc1 (configuration not stated) | > 10 | 16 |  | 3 |  |  | inactive |  |
| CC(=O)C(CCCCCCC(=O)O)CCCC(O)COc1cccc(C(F)(F)F)c1 (configuration not stated) | > 10 |  | inactive |  |  |  |  | inactive |
| CS(=O)(=O)N(CCCCCCC(=O)O)CCCC(O)COc1ccc(Cl)cc1 (configuration not stated) | 10 | 31 |  | 21 | 8 |  |  |  |
| CC(O)C(CCCCCCC(=O)O)CCCC(O)COc1ccc(F)cc1 (configuration not stated) | 1 | 3 | inactive |  |  |  |  |  |
| CC(O)C(CCCCCCC(=O)O)CCCC(O)COc1ccc(C(F)(F)F)cc1 (configuration not stated) | 1 |  | inactive |  |  |  |  | inactive |
| CC(=O)C(CCCCCCC(=O)O)CCCC(O)COc1ccccc1OCc1ccccc1 (configuration not stated) | > 10 |  | inactive |  |  |  |  | inactive |
| CS(=O)(=O)N(CCCCCCC(=O)O)CCCC(O)COc1cccc(Cl)c1 (configuration not stated) | 1 | 5 | inactive |  |  |  |  |  |
| CCCCCC(O)CCCN(CCCCCCC(=O)O)S(C)(=O)=O (racemic) | 6 | 61 |  | 56 | 40 |  |  |  |
| CC(=O)C(CC#CCCCC(=O)O)CCCC(O)COc1ccc(F)cc1 (configuration not stated) | 0.25 |  | inactive |  |  |  |  | inactive |
| CCCCCC(O)CCCC(CCCCCCC(=O)O)C(C)=O (mixture of isomers) | 6.5 | 23 |  | 14 | 11 |  |  |  |
| CC(=O)C(CCCCCCC(=O)O)CCCC(O)COc1ccc(C(C)(C)C)cc1 (configuration not stated) | 10 |  | inactive |  |  |  |  | inactive |
| CC(=O)C(CCCCCCC(=O)O)CCCC(O)COc1ccccc1O (configuration not stated) | 5 |  | inactive |  |  |  |  | inactive |
| CC(=O)C(C/C=C\CCCC(=O)O)CCCC(O)COc1ccc(F)cc1 (configuration not stated) | 0.09 | 2 | inactive |  |  |  |  |  |
| CS(=O)(=O)N(CCCCCCC(=O)O)CCCC(O)CS(=O)(=O)c1ccc(F)cc1 (configuration not stated) | > 10 | 3 | inactive |  |  |  |  |  |
| CC(O)C(CCCCCCC(=O)O)CCCC(O)COc1ccccc1F (configuration not stated) | 7.5 |  | inactive |  |  |  |  | inactive |
| CC(O)C(CC#CCCCC(=O)O)CCCC(O)COc1ccc(F)cc1 (configuration not stated) | 0.04 | 2 | inactive |  |  |  |  |  |
| CS(=O)(=O)N(CCCCCCC(=O)O)CCCC(O)COc1ccccc1F (configuration not stated) | 0.15 |  | inactive |  |  |  |  | inactive |
| CS(=O)(=O)N(C/C=C\CCCC(=O)O)C/C=C/C(O)COc1cccc(C(F)(F)F)c1 (configuration not stated) | 5 |  | inactive |  |  |  |  | inactive |
